T cruzi growth-1: T. cruzi proliferation inhibition. T. cruzi beta-gal in NIH3T3, GalScreen luminescence, 90 h. inhibition, % at 8.34 µM. 5.9% of 77,000 active;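 active = mean inhibition above about 93%, with at least 55% of replicates each passing it, limit read from the data, passing the limit was not always enough; inconclusive = only one of those two conditions holds; inactive = neither condition holds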
IDH1 mut inh: inhibitors of human IDH1 R132H; O75874; IDH1 R132H reductase, diaphorase/resazurin fluorescence, 60 min; inhibition, % at 10 µM; 0.18% of 70,000 active; AID 624101; in the data active = inhibition above about 34%; inconclusive = no clear call, values can overlap the other calls; inactive = below about 11%;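 also: 0% = DMSO and 100% = no enzyme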
Target sequence (O75874 whole entry R132H): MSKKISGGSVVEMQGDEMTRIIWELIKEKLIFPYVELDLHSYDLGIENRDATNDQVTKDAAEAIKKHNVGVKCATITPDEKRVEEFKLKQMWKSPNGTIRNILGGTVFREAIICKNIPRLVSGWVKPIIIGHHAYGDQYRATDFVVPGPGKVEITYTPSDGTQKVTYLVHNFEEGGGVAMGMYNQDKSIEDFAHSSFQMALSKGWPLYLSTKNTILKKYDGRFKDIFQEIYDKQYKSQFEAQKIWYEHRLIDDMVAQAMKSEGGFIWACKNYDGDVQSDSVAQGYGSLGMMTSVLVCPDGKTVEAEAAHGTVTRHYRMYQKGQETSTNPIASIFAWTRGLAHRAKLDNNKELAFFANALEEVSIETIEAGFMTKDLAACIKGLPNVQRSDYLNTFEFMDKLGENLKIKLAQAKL
GASC1 inh: blocks human GASC-1 (KDM4C) demethylase activity | GST-KDM4C 2-372, H3K9me3 peptide, LANCE TR-FRET | inhibition, % at 12.5 µM | 0.15% of 96,000 active;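 active = mean replicate inhibition above about 25%, with at least 55% of replicates also reaching it, limit read from the data, passing the limit was not always enough; inconclusive = only one of those two conditions met; inactive = neither condition met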
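Assay system: GST-GASC-1 enzyme fragment 2-372 | Amount: 10 nM enzyme | Medium: HEPES buffer, pH 7.5, plus ascorbate | Reagent: H3K9me3 peptide substrate, Fe(II), 2-oxoglutarate | Doses: Single-point compound screen | Incubation: 30 min demethylation and 1 h detection at room temperature | Measured by: LANCE TR-FRET, excitation 340 nm, emissions 618 and 671 nm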
Pf Dd2 growth: blocks growth of Plasmodium falciparum Dd2 parasites. P. falciparum Dd2 growth, SYBR Green, 72 h; stronger effect = lower value. activity change, % at 10 µM. 2.3% of 94,000 active. AID 1159554; in the data active = activity change below about -80%; inconclusive = no clear call, values can overlap the other calls
T cruzi growth-2: inhibitors of T. cruzi proliferation; shares compounds with T cruzi growth-1; T. cruzi beta-gal in NIH3T3, GalScreen luminescence, 90 h; 72% of 5,600 active; inhibition, % at 8.35 µM; AID 651739;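 active = mean replicate inhibition above about 95% and at least 55% of replicates individually reaching it, limit read from the data; inconclusive = only one of the two criteria is met; inactive = neither criterion is met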
T cruzi growth-3: Trypanosoma cruzi proliferation inhibition. T. cruzi beta-gal in NIH3T3, GalScreen luminescence, 90 h. 21% of 5,600 active. inhibition, % at 2.09 µM. shares compounds with T cruzi growth-1;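 active = mean inhibition above about 95%, with at least 55% of replicates also reaching it, limit read from the data; inconclusive = meets just one of the two conditions; inactive = meets neither condition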;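 also: plate controls were neutral control median for no effect and positive control median for full effect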
NIH3T3 tox: kills mouse NIH/3T3 fibroblasts | shares compounds with T cruzi growth-1 | NIH/3T3 viability, CellTiter-Glo ATP luminescence, 90 h | cytotoxicity (signal decrease), % at 8.35 µM | 14% of 5,600 active | AID 651742;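 active = mean signal decrease across replicates above about 35% based on untreated-well scatter, with enough replicates individually passing, limit read from the data; inconclusive = no rule stated though some were filed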;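 also: 0% = median of neutral control wells and 100% = median of positive control wells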
NIH3T3 tox 2: cytotoxicity in mouse NIH/3T3 fibroblasts; NIH/3T3 viability, CellTiter-Glo ATP luminescence, 90 h; inhibition, % at 24.9 µM; AID 651744; shares compounds with T cruzi growth-1; 56% of 5,600 active;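 active = mean loss of cell viability signal at or above a set limit, and enough replicates individually reaching it; inconclusive = meets only the mean limit or only the replicate share; inactive = meets neither condition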;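 also: 0% = median of neutral control wells and 100% = median of positive control wells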
An asterisk follows results filed as active; u = inconclusive; x = not tested or not shown; ! = a repeat was not active. Rows were chosen to be rich in hits. Some 5.9% of all compounds tested hit in one or more screens of this group.

SMILES	T cruzi growth-1	IDH1 mut inh	GASC1 inh	Pf Dd2 growth	T cruzi growth-2	T cruzi growth-3	NIH3T3 tox	NIH3T3 tox 2
O=C(O)CC(CC(=O)Nc1cc(C(F)(F)F)cc(C(F)(F)F)c1)c1ccc(Cl)cc1Cl (stereo not drawn)	x	0	x	x	x	x	x	x
C[C@H]1CN([C@@H](C)CO)C(=O)Cc2cc(NC(=O)Cc3cn(C)c4ccccc34)ccc2O[C@H]1CN(C)C(=O)Nc1cccc2ccccc12	29	-1	-1	-33	x	x	x	x
O=C(c1ccccn1)N1CC[C@@H]2[C@H](CO)Nc3ccc(C#Cc4ccccc4)cc3[C@@H]21	84	x	-2	2	x	x	x	x
c1cc(-c2nc(-c3ccc4c(c3)OCCCO4)cs2)ccc1-c1csnn1	x	1	x	x	x	x	x	x
C[C@@H]1CN([C@H](C)CO)C(=O)Cc2cc(NC(=O)CCCCCC(=O)Nc3ccccc3N)ccc2O[C@H]1CN(C)S(=O)(=O)c1ccc(Cl)cc1	-13	1	-1	-51	x	x	x	x
CC1(C)COC(CCC/C=N/NC(=O)c2ccccc2O)OC1	x	1	x	x	x	x	x	x
CC(C)NC(=O)N(C)C[C@H]1OCCCC[C@@H](C)Oc2ccc(NC(=O)c3ccncc3)cc2C(=O)N([C@H](C)CO)C[C@@H]1C	96*	-1	0	10	29	29	-1	4
C[C@H](CO)N1C[C@H](C)[C@H](CN(C)Cc2ccc(-c3ccccc3)cc2)Oc2ccc(NC(=O)Nc3ccc(C(F)(F)F)cc3)cc2C1=O	81*	4	0	18	98*	88	14	105*
CNC(=S)N(Cc1ccncc1)C1CC(=O)N(c2ccc(OC)cc2)C1=O (stereo not drawn)	x	24	x	x	x	x	x	x
COc1ccc(NC(=O)CSc2ncccn2)cc1Cl	x	0	x	x	x	x	x	x
C[C@@H]1CN([C@H](C)CO)S(=O)(=O)c2ccc(C3=CCCC3)cc2O[C@@H]1CN(C)C(=O)Nc1ccc2c(c1)OCO2	76	0	0	-20	x	x	x	x
Cc1nnc(SCC(=O)Nc2ccc(Cl)cc2Cl)[nH]c1=O	x	0	x	x	x	x	x	x
CCn1c(SCC(=O)Nc2ccc(I)cc2)nnc1-c1ccccc1F	x	0	x	x	x	x	x	x
C[C@@H]1CCCCO[C@H](CN(C)C(=O)Nc2ccccc2)[C@H](C)CN([C@@H](C)CO)C(=O)c2cc(NS(=O)(=O)c3ccc(Cl)cc3)ccc2O1	u	1	1	-74	101*	77	-2	-4
C[C@@H]1CN([C@H](C)CO)C(=O)c2cccc(NC(=O)Nc3ccc4c(c3)OCO4)c2O[C@@H]1CN(C)Cc1ccc(C(=O)O)cc1	-7	x	2	1	x	x	x	x
C[C@H](CO)N1C[C@H](C)[C@@H](CN(C)C(=O)Nc2cc(F)ccc2F)Oc2cc(-c3cccc(F)c3)ccc2S1(=O)=O	107*	-1	0	-58	111*	88	25	32*
O=C(CCn1cnc2ccccc2c1=O)Nc1ccc(S(=O)(=O)N2CCOCC2)cc1	x	0	x	x	x	x	x	x
C[C@@H]1CN([C@H](C)CO)C(=O)c2cccc(NC(=O)Nc3ccc(C(F)(F)F)cc3)c2O[C@H]1CN(C)Cc1ccc(Oc2ccccc2)cc1	121*	-1	-1	-3	u	91	-4	104*
C[C@@H]1CN([C@H](C)CO)S(=O)(=O)c2ccc(C#Cc3ccc(F)cc3)cc2O[C@H]1CN(C)S(=O)(=O)c1ccc(F)cc1	110*	-3	0	-34	98*	110*	41*	55*
CCOC(=O)c1c(NC(=O)CSc2nc(C)ccc2C#N)sc2c1CCC2	x	0	x	x	x	x	x	x
COc1ccc(S(=O)(=O)N(C)C[C@@H]2Oc3cc(C#CC4CCCCC4)ccc3S(=O)(=O)N([C@@H](C)CO)C[C@@H]2C)cc1	111*!	1	3	-84*!	92	78	-10	59*
Cc1ccc(S(=O)(=O)NCCCO)cc1C(=O)O	x	0	x	x	x	x	x	x
C[C@@H]1CN([C@H](C)CO)C(=O)c2cc(NC(=O)Cc3cn(C)c4ccccc34)ccc2O[C@@H]1CN(C)Cc1ccc(Cl)c(Cl)c1	102*	0	0	-9	99*	59	16	37*
Cc1ccc(S(=O)(=O)Nc2ccc3c(c2)C(=O)N([C@@H](C)CO)C[C@@H](C)[C@@H](CN(C)CC2CC2)OCCCC[C@@H](C)O3)cc1	u	x	x	-28	81	26	-13	-14
C/C=C/[C@H](CC(=O)N1Cc2ccccc2C[C@H]1CO)[Si](C)(C)c1ccc(OC)cc1	x	-1	x	x	x	x	x	x
SMILES	T cruzi growth-1	IDH1 mut inh	GASC1 inh	Pf Dd2 growth	T cruzi growth-2	T cruzi growth-3	NIH3T3 tox	NIH3T3 tox 2
C[C@@H]1CCCCO[C@@H](CN(C)Cc2ccc(C(F)(F)F)cc2)[C@H](C)CN([C@@H](C)CO)C(=O)c2cc(NC(=O)NC3CCCCC3)ccc2O1	u	x	-1	-10	98*	118*	11	-8
C[C@@H]1CN([C@H](C)CO)C(=O)c2cc(NS(=O)(=O)c3ccc(F)cc3)ccc2O[C@@H](C)CCCCO[C@H]1CN(C)C(=O)C1CCCCC1	u	x	-3	-61	101*	63	-7	-6
N#Cc1cccc(-c2ccc3c(c2)[C@@H]2[C@@H](CCN2S(=O)(=O)c2ccccc2F)[C@@H](CO)N3)c1	107*	x	1	16	99*	105*	15	73*
Cc1ccccc1-c1ccc2c(c1)O[C@H](CN(C)C(=O)Nc1ccccc1)[C@@H](C)CN([C@@H](C)CO)S2(=O)=O	92*	0	-3	-41	102*	56	u	64*
COc1ccc(NC(=O)Nc2cccc3c2O[C@@H](CN(C)Cc2ccc(Cl)c(Cl)c2)[C@@H](C)CN([C@@H](C)CO)C3=O)cc1	122*	4	-2	-53	99*	69	18	51*
Cc1ccc(S(=O)(=O)Nc2ccc3c(c2)C(=O)N([C@H](C)CO)C[C@H](C)[C@H](CN(C)Cc2ccc(C(F)(F)F)cc2)O3)cc1	97*	-2	2	-10	98*	61	12	103*
COc1ccc(NC(=O)Nc2ccc3c(c2)C(=O)N([C@@H](C)CO)C[C@H](C)[C@@H](CN(C)S(=O)(=O)c2ccc(OC)cc2)OCCCC[C@H](C)O3)cc1	u	x	0	-61	108*	23	18	3
Cc1cccc(-n2c(SCC(=O)O)nnc2-c2cccs2)c1C	x	1	x	x	x	x	x	x
O=S(=O)(c1cccc(F)c1)N1CC[C@@H]2[C@H]1c1cc(C#Cc3ccccc3F)ccc1N[C@@H]2CO	u	x	0	-9	92	108*	34	104*
OC[C@@H]1[C@H](c2ccc(C3=CCCCC3)cc2)[C@@H]2CN(CCC(F)(F)F)CCCCN12	u	x	0	-58	96*	105*	70*	106*
CC(=O)N(C)C[C@H]1Oc2cc(C#CC3CCCCC3)ccc2S(=O)(=O)N([C@@H](C)CO)C[C@@H]1C	u	x	-1	-57	108*	86	-3	56*

Screening results from PubChem.
